Data taken from ChEMBL document CHEMBL4145471, “New 1,5 and 2,5-disubstituted tetrazoles-dependent activity towards surface barrier of Candida albicans” (Eur J Med Chem, 2018).
One block for each molecule: values may come before it.

Columns and labels:
Candida albicans [1] = test: Antifungal activity against Candida albicans ATCC 90028 after 48 hrs assessed as fluconazol MIC by XTT assay; format: functional; conditions: ATCC 90028, 48 h
Method in brief: (§1)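 Checkerboard against strain ATCC 90028, inoculum per M27-A3: fluconazole 80-1.25 µg/mL on one axis, tetrazole 80-1.25 µg/mL on the other. Plates at 35°C for 48 h, then XTT metabolic reduction read at 475 nm (660 nm reference). Activity is the drop in mean absorbance against untreated growth control. FICs and their summed FIC index are taken at 50% reduction in metabolic activity.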

Candida albicans [2] = test: Antifungal activity against Candida albicans ATCC 90028 assessed as inhibition of metabolic activity at 2.5 ug/ml after 48 hrs in presence of 5 ug/ml fluconazol by XTT assay relative to control; format: functional; conditions: values are per cent of control
Method in brief: (§2)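 C. albicans ATCC 90028 in checkerboard: fluconazole serial dilutions (80-1.25 µg/mL) crossed with tetrazole (80-1.25 µg/mL final), M27-A3 inoculum in RPMI 1640, 35°C for 48 h. Metabolic activity measured by XTT reduction, read at 475 nm (660 nm reference). Activity expressed relative to untreated growth control absorbance.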

Candida albicans [3] = test: Synergistic antifungal activity against Candida albicans ATCC 90028 at 1.25 ug/ml after 48 hrs in presence of 20 ug/ml fluconazol by checkerboard assay relative to control; format: functional
Method in brief: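 Checkerboard per M27-A3 against ATCC 90028: fluconazole at 80–1.25 µg/mL horizontally and partner compound at 80–1.25 µg/mL vertically, 100 µL yeast inoculum per well, 35°C for 48 h. After 48 h, metabolic activity was measured by XTT reduction at 475 nm (660 nm reference) relative to untreated growth control. FIC index is the sum of the FICs; <1 was defined as synergism and >1 as antagonism.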

Candida albicans [4] = test: Antifungal activity against Candida albicans ATCC 90028 assessed as inhibition of metabolic activity at 2.5 ug/ml after 48 hrs in presence of 2.5 ug/ml fluconazol by XTT assay relative to control; format: functional; conditions: ATCC 90028, 48 h, values are per cent of control; method in brief: as §2
Candida albicans [5] = test: Antifungal activity against Candida albicans ATCC 90028 assessed as metabolic activity at 20 ug/ml after 48 hrs in presence of 5 ug/ml fluconazol by XTT assay relative to control
Candida albicans [6] = test: Antifungal activity against Candida albicans ATCC 90028 assessed as metabolic activity at 1.25 ug/ml after 48 hrs in presence of 1.25 ug/ml fluconazol by XTT assay relative to control; conditions: ATCC 90028, 48 h
Candida albicans [7] = test: Antifungal activity against Candida albicans ATCC 90028 assessed as metabolic activity at 20 ug/ml after 48 hrs in presence of 1.25 ug/ml fluconazol by XTT assay relative to control
Candida albicans [8] = test: Antifungal activity against Candida albicans ATCC 90028 assessed as metabolic activity at 20 ug/ml after 48 hrs in presence of 40 ug/ml fluconazol by XTT assay relative to control
Candida albicans [9] = test: Synergistic antifungal activity against Candida albicans ATCC 90028 at 5 ug/ml after 48 hrs in presence of 10 ug/ml fluconazol by checkerboard assay relative to control; format: functional
Method in brief: (§3)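 Checkerboard in C. albicans ATCC 90028, inoculum prepared per CLSI M27-A3 in RPMI. Fluconazole serially diluted 80-1.25 µg/mL across the plate against the partner compound at 80-1.25 µg/mL final. Incubated 48 h at 35°C. Metabolic activity read by XTT reduction at 475 nm (660 nm reference), given as % of the untreated growth control.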

Candida albicans [10] = test: Synergistic antifungal activity against Candida albicans ATCC 90028 at 10 ug/ml after 48 hrs in presence of 2.5 ug/ml fluconazol by checkerboard assay relative to control; format: functional
Method in brief: (§4)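 Checkerboard microdilution (M27-A3) on C. albicans ATCC 90028 in RPMI 1640: fluconazole (80-1.25 µg/mL) crossed with tetrazole (80-1.25 µg/mL final), incubated at 35°C for 48 h. Growth by OD405 at 18 and 48 h, endpoint taken as 100% inhibition. FIC index = sum of the two agents' FICs; <1 synergism, >1 antagonism.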

Candida albicans [11] = test: Antifungal activity against Candida albicans ATCC 90028 after 48 hrs in presence of fluconazol by XTT assay; format: functional; conditions: ATCC 90028, 48 h; method in brief: as §1
Candida albicans [12] = test: Synergistic antifungal activity against Candida albicans ATCC 90028 at 2.5 ug/ml after 48 hrs in presence of 2.5 ug/ml fluconazol by checkerboard assay relative to control; format: functional; conditions: ATCC 90028, 48 h, read-out: GI; method in brief: as §4
Candida albicans [13] = test: Antifungal activity against Candida albicans ATCC 90028 assessed as inhibition of metabolic activity at 5 ug/ml after 48 hrs in presence of 5 ug/ml fluconazol by XTT assay relative to control; format: functional; conditions: ATCC 90028, 48 h, values are per cent of control; method in brief: as §1
Candida albicans [14] = test: Synergistic antifungal activity against Candida albicans ATCC 90028 at 5 ug/ml after 48 hrs in presence of 1.25 ug/ml fluconazol by checkerboard assay relative to control; format: functional; method in brief: as §3
Candida albicans [15] = test: Antifungal activity against Candida albicans ATCC 90028 at 0.0625 ug/ml after 18 hrs relative to control; format: functional
Candida albicans [16] = test: Synergistic antifungal activity against Candida albicans ATCC 90028 at 5 ug/ml after 48 hrs in presence of 2.5 ug/ml fluconazol by checkerboard assay relative to control; format: functional; method in brief: as §4
Candida albicans [17] = test: Synergistic antifungal activity against Candida albicans ATCC 90028 at 2.5 ug/ml after 48 hrs in presence of 40 ug/ml fluconazol by checkerboard assay relative to control; format: functional; method in brief: as §4
Candida albicans [18] = test: Antifungal activity against Candida albicans ATCC 90028 assessed as inhibition of metabolic activity at 5 ug/ml after 48 hrs in presence of 80 ug/ml fluconazol by XTT assay relative to control; format: functional; conditions: values are per cent of control; method in brief: as §1
Candida albicans [19] = test: Antifungal activity against Candida albicans ATCC 90028 assessed as metabolic activity at 10 ug/ml after 48 hrs in presence of 80 ug/ml fluconazol by XTT assay relative to control
Candida albicans [20] = test: Antifungal activity against Candida albicans ATCC 90028 after 48 hrs by M27-A3 microdilution method; format: functional; conditions: ATCC 90028, 48 h
Candida albicans [21] = test: Antifungal activity against Candida albicans ATCC 90028 assessed as metabolic activity at 80 ug/ml after 48 hrs in presence of 1.25 ug/ml fluconazol by XTT assay relative to control
Candida albicans [22] = test: Synergistic antifungal activity against Candida albicans ATCC 90028 at 2.5 ug/ml after 48 hrs in presence of 5 ug/ml fluconazol by checkerboard assay relative to control; format: functional; method in brief: as §4

SMILES: ClCCCn1nnnc1-c1ccccc1Cl
MIC (Candida albicans [1]): 1.25 µg/mL
residual activity (Candida albicans [2]): 100%
growth inhibition (GI) (Candida albicans [3]): 99.58%
residual activity at 2.5 µg/mL (Candida albicans [4]): 75.8%
Metabolic activity (Candida albicans [5]): 99.55%
metabolic activity at 1.25 µg/mL (Candida albicans [6]): 86.4%
Metabolic activity (Candida albicans [7]): 0%
Metabolic activity (Candida albicans [8]): 82.92%
growth inhibition (GI) (Candida albicans [9]): 99.66%
growth inhibition (GI) (Candida albicans [10]): 99.41%
MIC (Candida albicans [11]): 80 µg/mL
inhibition of growth at 2.5 µg/mL (Candida albicans [12]): 99.4%
residual activity at 5 µg/mL (Candida albicans [13]): 100%
growth inhibition (GI) (Candida albicans [14]): 99.79%
Activity (Candida albicans [15]): 99.9%
growth inhibition (GI) (Candida albicans [16]): 99.14%
growth inhibition (GI) (Candida albicans [17]): 99.32%
residual activity (Candida albicans [18]): 77.27%
Metabolic activity (Candida albicans [19]): 80.34%
MIC (Candida albicans [20]): > 16 µg/mL
Metabolic activity (Candida albicans [21]): 2.6%
growth inhibition (GI) (Candida albicans [22]): 98.94%

SMILES: CCOC(=O)CCn1nnc(-c2ccccc2)n1
MIC (Candida albicans [1]): 1.25 µg/mL
residual activity (Candida albicans [2]): 95.38%
growth inhibition (GI) (Candida albicans [3]): 99.65%
residual activity at 2.5 µg/mL (Candida albicans [4]): 82.6%
Metabolic activity (Candida albicans [5]): 100%
metabolic activity at 1.25 µg/mL (Candida albicans [6]): 87%
Metabolic activity (Candida albicans [7]): 90.68%
Metabolic activity (Candida albicans [8]): 99.65%
growth inhibition (GI) (Candida albicans [9]): 99.57%
growth inhibition (GI) (Candida albicans [10]): 99.62%
MIC (Candida albicans [11]): 80 µg/mL
inhibition of growth at 2.5 µg/mL (Candida albicans [12]): 99.8%
residual activity at 5 µg/mL (Candida albicans [13]): 100%
growth inhibition (GI) (Candida albicans [14]): 99.71%
Activity (Candida albicans [15]): 99.57%
growth inhibition (GI) (Candida albicans [16]): 99.77%
growth inhibition (GI) (Candida albicans [17]): 99.46%
residual activity (Candida albicans [18]): 71.92%
Metabolic activity (Candida albicans [19]): 77.26%
MIC (Candida albicans [20]): > 16 µg/mL
Metabolic activity (Candida albicans [21]): 41.98%
growth inhibition (GI) (Candida albicans [22]): 99.08%

MIC (Candida albicans [1]): 10 µg/mL
MIC (Candida albicans [11]): 20 µg/mL
MIC (Candida albicans [20]): > 16 µg/mL
SMILES: Cc1ccc(-c2nnn(CCCN3CCOCC3)n2)cc1
residual activity (Candida albicans [2]): 100%
growth inhibition (GI) (Candida albicans [3]): 99.46%
residual activity at 2.5 µg/mL (Candida albicans [4]): 100%
Metabolic activity (Candida albicans [5]): 100%
metabolic activity at 1.25 µg/mL (Candida albicans [6]): 74.3%
Metabolic activity (Candida albicans [7]): 76.07%
Metabolic activity (Candida albicans [8]): 93.5%
growth inhibition (GI) (Candida albicans [9]): 98.8%
growth inhibition (GI) (Candida albicans [10]): 98.46%
inhibition of growth at 2.5 µg/mL (Candida albicans [12]): 98.5%
residual activity at 5 µg/mL (Candida albicans [13]): 100%
growth inhibition (GI) (Candida albicans [14]): 98.77%
Activity (Candida albicans [15]): 99.5%
growth inhibition (GI) (Candida albicans [16]): 98.9%
growth inhibition (GI) (Candida albicans [17]): 98.91%
residual activity (Candida albicans [18]): 88.19%
Metabolic activity (Candida albicans [19]): 89.3%
Metabolic activity (Candida albicans [21]): 100%
growth inhibition (GI) (Candida albicans [22]): 98.33%
